From PubChem
This is a sample that favours compounds with a hit; in the whole collection about 3.5% have one here.
MrgX1 allo act: human MrgX1 positive allosteric modulation, primary screen; MrgX1-HEK293, Fluo-4 calcium flux, FDSS; active compounds read high; B-score at 10 µM; 0.63% of 310,000 active; AID 588675;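 active means plate-corrected calcium response at least 3 library SD above typical, normal starting fluorescence, not activating the receptor alone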;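 further: compound read alongside a low EC10 to EC30 dose of BAM8-22 agonist; peak minus trough fluorescence over baseline measured at the second addition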
Target sequence (Q96LB2 whole entry, looked up): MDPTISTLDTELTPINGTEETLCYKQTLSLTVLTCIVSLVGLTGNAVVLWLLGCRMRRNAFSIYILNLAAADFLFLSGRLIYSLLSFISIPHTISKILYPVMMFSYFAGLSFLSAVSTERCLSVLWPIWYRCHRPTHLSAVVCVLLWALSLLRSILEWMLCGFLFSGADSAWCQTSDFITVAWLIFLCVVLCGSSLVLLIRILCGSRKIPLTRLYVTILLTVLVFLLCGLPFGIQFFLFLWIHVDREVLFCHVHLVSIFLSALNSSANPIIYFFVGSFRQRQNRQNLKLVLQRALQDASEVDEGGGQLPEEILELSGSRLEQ
RGS4 act: RGS4 potentiation or activation. B-score at 10 µM. AID 463111. HEK293 M3R/inducible RGS4, carbachol calcium flux Fluo4; active compounds read low. 0.92% of 310,000 active;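 active means B-score of the integrated calcium signal more than 4 SD below the library mean, with starting fluorescence not abnormally high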;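 further: negative B-score means reduced calcium response which marks RGS4 activation or potentiation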
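test system = M3R-expressing HEK293 line, RGS4 induced by doxycycline | probe or stimulus = carbachol at ECmax as muscarinic agonist stimulus | timing = dye loading 30 min 37 °C, buffer rest 30 min RT | signal = calcium dye Fluo4 fluorescence | evaluation = B score from integrated fluorescence ratio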
MrgX1 ag: human MrgX1 receptor agonism, primary screen. MrgX1-HEK293 cells, Fluo-4 calcium fluorescence, agonist mode; active compounds read high. B-score at 10 µM. 0.44% of 310,000 active;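 active means calcium response B-score plate-corrected fluorescence ratio at least 3 library SD, with starting fluorescence B-score inside 5 SD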
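System: HEK293 cells stably expressing human MrgX1 receptor; Dosing: test compound in the initial addition of three; Schedule: overnight plating, then 30 min 37 °C plus 30 min room-temperature dye loading; Detection: kinetic calcium dye fluorescence, Fluo-4 NW; Controls: per-plate positive and negative controls for Z′ factor.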
RGS4 inh: human RGS4 inhibition | HEK293 M3R/RGS4 inducible, Fluo-4 calcium flux; active compounds read high; triggered by carbachol at its EC20 | P49798 | B-score at 10 µM | 0.45% of 310,000 active;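 active means B-score, a plate-corrected calcium signal, over three deviations above library mean, with baseline fluorescence within five deviations of library mean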;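 further: RGS4 expression induced by doxycycline in cells with stable M3 receptor; B-score is computed from the integrated fluorescence ratio over baseline after carbachol; higher B-score means a larger calcium signal and so more RGS4 inhibition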
Target sequence (P49798 whole entry, looked up): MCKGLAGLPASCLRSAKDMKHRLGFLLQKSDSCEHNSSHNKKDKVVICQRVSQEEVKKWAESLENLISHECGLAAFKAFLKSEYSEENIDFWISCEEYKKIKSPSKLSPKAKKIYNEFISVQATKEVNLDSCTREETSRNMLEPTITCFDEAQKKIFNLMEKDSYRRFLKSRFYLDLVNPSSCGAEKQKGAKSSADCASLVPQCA
MrgX1 antagonist: antagonists of human MrgX1 receptor; B-score at 10 µM; MRGX1-HEK293 calcium flux, Fluo-4, BAM8-22 antagonism; active compounds read low; Q96LB2; AID 588676; 1.3% of 310,000 active;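 active means calcium-response B-score plate-corrected more than 3 library SD below zero, starting fluorescence within 5 deviations, no agonist response on first addition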;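 further: peak minus trough fluorescence over baseline after final BAM8-22 challenge near maximal dose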
Large screens that a line does not name were inactive.

O=C(CSc1nnc(NC(=O)c2cccc(Cl)c2)s1)NCC1CCCO1 (stereo unspecified)	none
Cc1ccc(O)c(NC(=O)c2ccc3c(c2)C(=O)N(Cc2cccnc2)C3=O)c1	none
Nn1c(SCc2ccccc2)nnc1-c1ccco1	MrgX1 antagonist -5.7
COc1cc(C(C)=O)ccc1OCC(=O)OCCCOC(=O)COc1ccc(C(C)=O)cc1OC	none
CSc1nc2ccc(S(=O)(=O)N(C)C)cc2s1	none
O=C(Nc1ccc(S(=O)(=O)N2CCCCC2)cc1)c1ccc(CN2CCOCC2)cc1	MrgX1 antagonist -7.67
NC(=O)c1ccccc1OCC(=O)Nc1ccc(Cl)c(Cl)c1	none
COc1cccc(N2CCN(C(C)C(=O)NC34CC5CC(CC(C5)C3)C4)CC2)c1 (stereo unspecified)	none
CN(C)CCNC(=O)Cn1ccc2cc(S(=O)(=O)N3CCCCCC3)ccc21	none
O=C(Oc1cccc2cccnc12)c1cccc(N2C(=O)C3C4CCC(C4)C3C2=O)c1 (stereo unspecified)	RGS4 inh 6
Clc1ccc(-c2ccc(CNCC3CCCO3)o2)cc1 (stereo unspecified)	none
O=c1cc(C(F)(F)F)nc(SCc2cccc3ccccc23)[nH]1	MrgX1 antagonist -5.1
COc1ccccc1-c1cnn2c(NCCc3ccccc3)cc(C)nc12	RGS4 act -7.4
O=C(OCC(=O)N(Cc1ccccc1)Cc1ccccc1)c1ccccc1NCCO	RGS4 act -9.29
Cc1ccccc1OCCNc1cc(N2CCN(CCO)CC2)ccc1[N+](=O)[O-]	none
NC(=O)C(=O)NN=C1C2CC3CC(C2)CC1C3	none
COc1ccc(S(=O)(=O)Nc2ccc3c(c2)OCCO3)cc1OC	none
Cn1cccc1CC(=O)N/N=C/c1ccc([N+](=O)[O-])cc1	MrgX1 allo act 7.65
C#CCOCCOCCOCCNc1nc(N2CCOCC2)nc(N2CCN(C(=O)CCCCCCCCCCNC(=O)[C@H]([C@@H](C)CC)n3cc(CCCCN=C(N)N)nn3)CC2)n1	none (no result: RGS4 act, RGS4 inh)
Cc1cc(C(C)(C)C)cc(C)c1COC(=O)c1cccnc1	none
CC1CCCN(C(=O)c2ccc3c(c2NCCO)C(=O)c2ccccc2C3=O)C1 (stereo unspecified)	MrgX1 allo act 8
CCOC(=O)c1ccc(NC(=O)c2ccccc2[N+](=O)[O-])cc1	none
COc1cc(/C=N/n2cnnc2)ccc1OS(=O)(=O)c1ccccc1[N+](=O)[O-]	MrgX1 antagonist -6.6
COCCNc1nc(SC)nc2sc3c(c12)CCN(C)C3	none
O=C(CBr)c1ccc([N+](=O)[O-])c(CS(=O)(=O)c2ccc(Cl)cc2)c1	none
CC(C)CN1C(=S)SC(C)(C)C1n1oc(=O)n(-c2ccc(Cl)cc2)c1=O (stereo unspecified)	RGS4 act -11
O=C(Nc1ccc(Oc2ccc(NC(=O)C3CCCO3)cc2)cc1)C1CCCO1 (stereo unspecified)	none
Cc1cccc(C)c1OCC(=O)NNC(=S)NC(=O)C1CC1	MrgX1 ag 63
CC(C)c1ccccc1NC(=O)CC1(CC(=O)O)CCCC1	none
C=CCSc1nc2ccccc2c(=O)n1Cc1ccccc1	none
COc1ccc(CN=CC2=C(O)CNC2=O)cc1	none
CN(C)c1cc(-c2cccc(C(F)(F)F)c2)oc(=O)c1Cl	none
C/C(=N\NC(=O)c1cc(-c2cccc(OC(C)C)c2)nc2ccccc12)c1cccnc1	RGS4 act -9
COc1ccc([N+](=O)[O-])cc1NC(=O)C(C)OC(=O)c1ccccn1 (stereo unspecified)	none
C[n+]1ccc(/C=C/c2c[nH]c3ccc(F)cc23)cc1	RGS4 act -7.84
Cc1ccc(-c2csc(N/N=C/C=C/c3ccccc3)n2)cc1	MrgX1 antagonist -5.4
COc1ccc(-n2cccc2/C=C/[N+](=O)[O-])cc1	MrgX1 ag 33
Cc1cc(C(C2C(=O)CC(C)(C)CC2=O)C2C(=O)CC(C)(C)CC2=O)cc(C)c1OC(F)F	MrgX1 ag 62.9
CCOc1ccc(OCc2cccc(C(=O)Nc3ccc(CN4CCCCC4)cc3)c2)cc1	RGS4 act -7.33
NC(=S)N=Nc1ccc(NN=C(N)N)cc1	MrgX1 ag 31
CSCCC(NS(=O)(=O)c1ccc2c(c1)c(=O)n(C)c(=O)n2C)C(=O)NC1CCN(Cc2ccccc2)CC1 (stereo unspecified)	none
O=C(CNS(=O)(=O)c1ccc([N+](=O)[O-])cc1)N/N=C\c1ccc(O)cc1	MrgX1 allo act 9.15, MrgX1 antagonist -6.05
Cc1ccccc1-c1nc2sc3c(c2c(=O)n1N)CCCC3	MrgX1 allo act 18
Cc1n[nH]c(C)c1N=Nc1cc(Cl)ccc1Cl	MrgX1 antagonist -5.4
COc1ccc(OC)c(-c2cc(C(=O)N3CCN(c4ncccn4)CC3)c3ccccc3n2)c1	RGS4 act -7.1
CCN1CCN(c2ncc(C(=O)Nc3c(F)cc(F)cc3Br)c3ccccc23)CC1	none
COC(=O)COn1c(SCC(=O)OC)nc2ccccc2c1=O	MrgX1 antagonist -4.6
Cc1ccc(C2NC(=O)NC(O)(C(F)(F)F)C2C(=O)c2ccccc2)o1 (stereo unspecified)	none
COC(=O)c1csc2c(C(F)(F)F)cc(N3CCN(C(=O)Nc4ccccc4)CC3)nc12	none
N#C/C(C(N)=O)=C1/CCc2ccccc2N1	MrgX1 antagonist -4.95
O=C(CSc1nnc(CCc2ccccc2)n1-c1ccc(Cl)cc1)NCc1ccccc1	MrgX1 antagonist -4.8
O=[N+]([O-])c1ccc(Nc2nc(N/N=C\c3ccc4c(c3)OCO4)nc(N3CCCCC3)n2)cc1	MrgX1 antagonist -4.55
COc1cc(N(C(=O)Cc2cccs2)C(C(=O)NC2CCCCC2)c2ccc(C)cc2)ccc1-n1cnnn1 (stereo unspecified)	MrgX1 antagonist -6.3
Cc1cccc(-n2ncc3c(NCc4ccccc4)ncnc32)c1	none
N#C/C(=C\c1ccccc1[N+](=O)[O-])C(=O)NC1CCCCC1	MrgX1 ag 34.8
Cc1ccc(-c2c[n+]3c(n2-c2ccccc2)SCC3)cc1	none
O=C(CCNc1cccc(F)c1)c1cccc([N+](=O)[O-])c1	MrgX1 allo act 9.1
Cc1ccc(C2C(C#N)=C(N)Oc3n[nH]c(-c4ccccc4)c32)o1 (stereo unspecified)	MrgX1 ag 50
CCn1c(C)nc2cc(C(=O)N/N=C(\C)c3ccccc3O)ccc21	none
COc1cccc(C(=O)O/N=C(\N)c2ccc(C)cc2)c1	none
